≈ marks a conversion by molar mass, not a printed value.
Assays:
Bacterial 70S ribosome = assay: (§1) Displacement of [14C]erythromycin from Escherichia coli ribosomes after 30 mins by scintillation spectrometer analysis
Procedure, shortened: (§2)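 NH4Cl-washed E. coli ribosomes with [14C]erythromycin A and varied competitor concentrations in 0.01 M Tris-HCl pH 7.2, 0.1 M KCl, 0.004 M MgCl2, 0.01 M NH4Cl. Incubated 30 min at 24 °C, stopped by dilution in cold Tris/KCl/MgCl2 buffer, membrane-filtered, washed three times, dried, scintillation counted. Reports the concentration giving 50% inhibition of binding.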

[1] = biological target: Bacterial 70S ribosome (Bacteria) (UniProt P0A7V0+P60723+P0AG67+P0A7R5+P0A7R9+P0A7S3+P0A7S9+P0AG59+P0ADZ4+P0A7T3+P0AG63+P0A7T7+P0A7U3+P0A7U7+P68679+P0A7V3+P0A7V8+P0A7W1+P02358+P02359+P0A7W7+P0A7X3+P0A7J3+P0A7J7+P0AA10+P0ADY3+P02413+P0ADY7+P0AG44+P0C018+P0A7K6+P0A7L0+P0A7L3+P0AG48+P61175+P0ADZ0+P60624+P68919+P0A7L8+P0A7M2+P0A7M6+P60422+P0AG51+P0A7N1+P0A7M9+P0A7N4+P0A7N9+P0A7P5+P0A7Q1+Q2EEQ2+P0A7Q6+P60438+P62399+P0AG55+P0A7K2); assay: as §1; procedure, shortened: as §2
Klebsiella pneumoniae = assay: Antimicrobial activity against Klebsiella pneumoniae ATCC 10031 by agar dilution method; format: functional
Procedure, shortened: (§3)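 Read-out is the minimal inhibitory concentration, found by agar dilution against the named strain.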

Staphylococcus aureus = assay: Antimicrobial activity against Staphylococcus aureus ATCC 6538P by agar dilution method; format: functional; procedure, shortened: as §3
Bacillus spizizenii = assay: Antimicrobial activity against Bacillus subtilis ATCC 6633 by agar dilution method; format: functional; procedure, shortened: as §3
[2] = Klebsiella pneumoniae, ATCC 10031, read-out: MIC
[3] = Staphylococcus aureus, ATCC 6538P, read-out: MIC
[4] = Bacillus spizizenii, ATCC 6633, read-out: MIC

SMILES | IC50 (Bacterial 70S ribosome) | pK50 [1] | MIC (Klebsiella pneumoniae; [2]) | MIC (Staphylococcus aureus; [3]) | MIC (Bacillus spizizenii; [4]) | MIC (Klebsiella pneumoniae) | MIC (Staphylococcus aureus) | MIC (Bacillus spizizenii)
CO[C@@H]1[C@@H](O[C@@H]2O[C@H](C)[C@@H](O[C@H]3C[C@@](C)(O)[C@@H](OC(=O)CC(C)C)[C@H](C)O3)[C@H](N(C)C)[C@H]2O)[C@@H](CC=O)C[C@@H](C)[C@@H](OC(=O)CCl)/C=C/C=C/C[C@@H](C)OC(=O)C[C@H]1OC(C)=O | 1700 nM | 5.8 | 50 µg/mL (≈ 55.3 µM) | 0.8 µg/mL (≈ 0.884 µM) | 0.4 µg/mL (≈ 0.442 µM) | – | – | –
CO[C@@H]1[C@@H](O[C@@H]2O[C@H](C)[C@@H](O[C@H]3C[C@@](C)(O)[C@@H](OC(=O)CC(C)C)[C@H](C)O3)[C@H](N(C)C)[C@H]2O)[C@@H](CC=O)C[C@@H](C)[C@@H](OC(C)=O)/C=C/C=C/C[C@@H](C)OC(=O)C[C@H]1OC(C)=O | 1300 nM | 5.9 | 50 µg/mL (≈ 57.5 µM) | 1.6 µg/mL (≈ 1.84 µM) | 1.6 µg/mL (≈ 1.84 µM) | – | – | –
CCCC(=O)O[C@H]1/C=C/C=C/C[C@@H](C)OC(=O)C[C@@H](OC(C)=O)[C@H](OC)[C@@H](O[C@@H]2O[C@H](C)[C@@H](O[C@H]3C[C@@](C)(O)[C@@H](OC(=O)CC(C)C)[C@H](C)O3)[C@H](N(C)C)[C@H]2O)[C@@H](CC=O)C[C@H]1C | 1900 nM | 5.7 | 100 µg/mL (≈ 111 µM) | 3.1 µg/mL (≈ 3.45 µM) | 1.6 µg/mL (≈ 1.78 µM) | – | – | –
CO[C@@H]1[C@@H](O[C@@H]2O[C@H](C)[C@@H](O[C@H]3C[C@@](C)(O)[C@@H](OC(=O)CC(C)C)[C@H](C)O3)[C@H](N(C)C)[C@H]2O)[C@@H](CC=O)C[C@@H](C)[C@@H](O)/C=C/C=C/C[C@@H](C)OC(=O)C[C@H]1O (stereo in doubt; 2) [KITASAMYCIN] | 1000 nM | 6 | – | – | – | 25 µg/mL (≈ 31.8 µM) | 1.6 µg/mL (≈ 2.04 µM) | 0.4 µg/mL (≈ 0.509 µM)
CCCC(=O)O[C@H]1[C@H](C)O[C@@H](O[C@H]2[C@H](N(C)C)[C@@H](OC(C)=O)[C@H](O[C@H]3[C@@H](CC=O)C[C@@H](C)[C@@H](OC(C)=O)/C=C/C=C/C[C@@H](C)OC(=O)C[C@@H](O)[C@@H]3OC)O[C@@H]2C)C[C@@]1(C)O | 23400 nM | 4.6 | 100 µg/mL (≈ 117 µM) | 1.6 µg/mL (≈ 1.87 µM) | 0.8 µg/mL (≈ 0.935 µM) | – | – | –
CO[C@@H]1[C@@H](O[C@@H]2O[C@H](C)[C@@H](O[C@H]3C[C@@](C)(O)[C@@H](OC(=O)CC(C)C)[C@H](C)O3)[C@H](N(C)C)[C@H]2O)[C@@H](CC=O)C[C@@H](C)[C@@H](O)/C=C/C=C/C[C@@H](C)OC(=O)C[C@H]1OC(C)=O [JOSAMYCIN] | 1200 nM | 5.9 | 25 µg/mL (≈ 30.2 µM) | 1.6 µg/mL (≈ 1.93 µM) | 0.4 µg/mL (≈ 0.483 µM) | – | – | –
CCCC(=O)O[C@H]1[C@H](C)O[C@@H](O[C@H]2[C@H](N(C)C)[C@@H](O)[C@H](O[C@H]3[C@@H](CC=O)C[C@@H](C)[C@@H](OC(=O)C(Cl)Cl)/C=C/C=C/C[C@@H](C)OC(=O)C[C@@H](O)[C@@H]3OC)O[C@@H]2C)C[C@@]1(C)O | 1300 nM | 5.9 | 25 µg/mL (≈ 28.3 µM) | 1.6 µg/mL (≈ 1.81 µM) | 1.6 µg/mL (≈ 1.81 µM) | – | – | –
CC[C@H]1OC(=O)[C@H](C)[C@@H](O[C@H]2C[C@@](C)(OC)[C@@H](O)[C@H](C)O2)[C@H](C)[C@@H](O[C@@H]2O[C@H](C)C[C@H](N(C)C)[C@H]2O)[C@](C)(O)C[C@@H](C)C(=O)[C@H](C)[C@@H](O)[C@]1(C)O [ERYTHROMYCIN] | 750 nM | 6.1 | 6.3 µg/mL (≈ 8.58 µM) | 0.4 µg/mL (≈ 0.545 µM) | 0.2 µg/mL (≈ 0.273 µM) | – | – | –
CCCC(=O)O[C@H]1[C@H](C)O[C@@H](O[C@H]2[C@H](N(C)C)[C@@H](OC(C)=O)[C@H](O[C@H]3[C@@H](CC=O)C[C@@H](C)[C@@H](O)/C=C/C=C/C[C@@H](C)OC(=O)C[C@@H](O)[C@@H]3OC)O[C@@H]2C)C[C@@]1(C)O | 14800 nM | 4.8 | 12.5 µg/mL (≈ 15.4 µM) | 1.6 µg/mL (≈ 1.97 µM) | 0.8 µg/mL (≈ 0.983 µM) | – | – | –

From ChEMBL document CHEMBL3244414, “Structure-activity relationships among the O-acyl derivatives of leucomycin. Correlation of minimal inhibitory concentrations with binding to Escherichia coli ribosomes” (J Med Chem, 1977)
